Test results as given in ChEMBL document CHEMBL3351834, “Jalapinoside, a macrocyclic bisdesmoside from the resin glycosides of Ipomea purga, as a modulator of multidrug resistance in human cancer cells” (J Nat Prod, 2015).
In brackets after ≈: the same amount, converted by molar mass.

Experiments:
MCF7 [1] = assay: Cytotoxicity against human MCF7 cells assessed as growth inhibition after 72 hrs by SRB assay in presence of vinblastine; type: functional, cell-based; conditions: MCF7, 72 h
Method in brief: (§1)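 SRB assay. Log-phase cells, RPMI 1640 + 10% FBS, treated in triplicate with test samples at 0.2−25 μg/mL, 72 h at 37 °C, 5% CO2, static conditions. IC50 (50% inhibition of control growth) read from a semilog plot of concentration (μg/mL) against % growth inhibition. Resistant subline kept in 0.192 μg/mL vinblastine; a vinblastine-free stock also maintained.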

MCF7 [2] = assay: Cytotoxicity against vinblastin-sensitive human MCF7 cells assessed as growth inhibition after 72 hrs by SRB assay; type: functional, cell-based; conditions: MCF7, 72 h; method in brief: as §1
MCF7 [3] = assay: Cytotoxicity against human MCF7 cells assessed as growth inhibition after 72 hrs by SRB assay; type: functional, cell-based; conditions: MCF7, 72 h; method in brief: as §1
MCF7 [4] = assay: Reversal of multidrug-resistance in human MCF7 cells assessed as reduction in vinblastine IC50 at 25 ug/ml relative to IC50 vinblastine alone; type: functional
Method in brief: (§2)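 Modulation by SRB assay. MCF-7 or MCF-7/Vin cells exposed 72 h to vinblastine (0.000 64−10 μg/mL) with or without glycolipid at 25 or 5 μg/mL (water−DMSO 9:1). Vinblastine IC50 taken from a semilog growth-inhibition plot. Reserpine 5 μg/mL as reference modulator. Reversal fold = IC50 of vinblastine alone ÷ IC50 with test compound.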

MCF7 [5] = assay: Reversal of multidrug-resistance in vinblastin-sensitive human MCF7 cells assessed as reduction in vinblastine IC50 at 25 ug/ml relative to IC50 vinblastine alone; type: functional; method in brief: as §2
MCF7 [6] = assay: Reversal of multidrug-resistance in human MCF7 cells in presence of vinblastine assessed as reduction in vinblastine IC50 at 25 ug/ml relative to IC50 vinblastine alone; type: functional; method in brief: as §2

Row | SMILES | IC50 (MCF7 [1]) [µg/mL] | IC50 (MCF7 [2]) [µg/mL] | IC50 (MCF7 [3]) [µg/mL] | fold change (FC) (MCF7 [4]) | fold change (FC) (MCF7 [5]) | fold change (FC) (MCF7 [6])
1 | COC(=O)[C@H]1[C@H]2C[C@@H]3c4[nH]c5cc(OC)ccc5c4CCN3C[C@H]2C[C@@H](OC(=O)c2cc(OC)c(OC)c(OC)c2)[C@@H]1OC [RESERPINE] | 0.31 | 0.003 (≈ 0.00493 µM) | 0.037 (≈ 0.0608 µM) | – | – | –
2 | CC[C@]1(O)C[C@@H]2CN(CCc3c([nH]c4ccccc34)[C@@](C(=O)OC)(c3cc4c(cc3OC)N(C)[C@H]3[C@@](O)(C(=O)OC)[C@H](OC(C)=O)[C@]5(CC)C=CCN6CC[C@]43[C@@H]65)C2)C1 [VINBLASTINE] | 1.22 | – | 1.02 (≈ 1.26 µM) | – | – | –
3 | CCCCCCCCCCCC(=O)O[C@H]1[C@@H](O)[C@@H](C)O[C@@H](O[C@@H]2[C@@H](O[C@@H]3O[C@H](CO)[C@@H](O)[C@H](O)[C@H]3O[C@@H]3O[C@H](C)[C@@H](O)[C@H](OC(=O)[C@@H](C)CC)[C@H]3O)[C@@H](OC(=O)[C@@H](C)CC)[C@H](O[C@H]3[C@@H]4O[C@H]5[C@H](O[C@H](CCC)CCCCCCC[C@H](O[C@@H]6O[C@H](C)[C@@H](O)[C@H](O)[C@H]6O)CC(=O)O[C@H]3[C@H](O)[C@@H](COC(C)=O)O4)O[C@H](C)[C@@H](O)[C@@H]5O)O[C@H]2C)[C@@H]1O | < 0.00064 | < 0.00064 | < 0.00064 | >1593 | 73.4 | >1906.3
